From ChEMBL document CHEMBL3232838, “Synthesis, crystal structure and biological evaluation of some novel 1,2,4-triazolo[3,4-b]-1,3,4-thiadiazoles and 1,2,4-triazolo[3,4-b]-1,3,4-thiadiazines” (Eur J Med Chem, 2014)

How the values were obtained:
[1] = Anticancer activity against Syrian golden hamster BHK21 cells at 0.1 uM after 48 hrs by SRB assay; assay type: functional; details: Mesocricetus auratus, BHK-21, 48 h; read-out: GI
How it was run: (§1)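 RPMI-1640 culture with 10% heat-inactivated FBS, 2 mM glutamine, 1 mM pyruvate and penicillin/streptomycin at 37 °C, 5% CO2. Cells per 96-well well: H157 10⁴, BHK-21 5×10⁴. After 24 h, monolayers were exposed to 100, 10, 1 or 0.1 µM compound for 48 h, with vincristine as standard. Cells were fixed in cold 50% TCA (4 °C, 1 h) and stained with 0.4% SRB in 1% acetic acid (30 min). Dye was dissolved in 10 mM Tris and read at A490 minus A630. Read-out was percent inhibition.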

NCI-H157 [2] = test: Anticancer activity against human NCI-H157 cells at 10 uM after 48 hrs by SRB assay; assay type: functional; details: NCI-H157, 48 h, read-out: GI; how it was run: as §1
Cholinesterase = Cholinesterase (Homo sapiens, UniProt P06276); test: Inhibition of human BChE using butyrylthiocholine iodide as substrate preincubated for 10 mins before substrate addition after 15 mins by Ellman's method
How it was run: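 Ellman assay in 50 mM Tris-HCl, 0.1 M NaCl, 0.02 M MgCl2, pH 8.0, with DMSO at 1% final. hBChE (3.4 U/mg) is preincubated with compound for 10 min at 25 °C. Blanks lack enzyme or substrate. IC50 from linear regression.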

Leishmania major [3] = test: Antileishmanial activity against promastigote form of Leishmania major at 100 uM after 72 hrs by MTT assay; assay type: functional
How it was run: (§2)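 Log-phase promastigotes grown at 25 °C in phenol-red-free D-MEM/F-12 with 10% heat-inactivated FBS, washed in PBS, seeded at 2.5×10⁶/mL (100 µL/well). Compounds in triplicate wells, 72 h at 25 °C; amphotericin B standard. MTT (5 mg/mL stock) 3 h, stopped with 50% isopropanol/10% SDS, OD570 minus 690. Percent inhibition vs control; mean ± SEM of three independent experiments.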

[4] = Anticancer activity against Syrian golden hamster BHK21 cells at 10 uM after 48 hrs by SRB assay; assay type: functional; details: Mesocricetus auratus, BHK-21, 48 h; read-out: GI; how it was run: as §1
NCI-H157 [5] = test: Anticancer activity against human NCI-H157 cells at 0.1 uM after 48 hrs by SRB assay; assay type: functional; details: NCI-H157, 48 h, read-out: GI; how it was run: as §1
NCI-H157 [6] = test: Anticancer activity against human NCI-H157 cells at 100 uM after 48 hrs by SRB assay; assay type: functional; details: NCI-H157, 48 h, read-out: GI; how it was run: as §1
Leishmania major [7] = test: Antileishmanial activity against promastigote form of Leishmania major at 0.1 uM after 72 hrs by MTT assay; assay type: functional; how it was run: as §2
[8] = target: Intestinal-type alkaline phosphatase (Bos taurus, UniProt P19111); test: Inhibition of calf intestinal alkaline phosphatase using p-nitrophenyl phosphate as substrate preincubated for 10 mins before substrate addition after 30 mins
[9] = Anticancer activity against Syrian golden hamster BHK21 cells at 1 uM after 48 hrs by SRB assay; assay type: functional; details: Mesocricetus auratus, BHK-21, 48 h; read-out: GI; how it was run: as §1
Leishmania major [10] = test: Antileishmanial activity against promastigote form of Leishmania major at 1 uM after 72 hrs by MTT assay; assay type: functional; how it was run: as §2
[11] = Anticancer activity against Syrian golden hamster BHK21 cells at 100 uM after 48 hrs by SRB assay; assay type: functional; details: Mesocricetus auratus, BHK-21, 48 h; read-out: GI; how it was run: as §1
NCI-H157 [12] = test: Anticancer activity against human NCI-H157 cells at 1 uM after 48 hrs by SRB assay; assay type: functional; details: NCI-H157, 48 h, read-out: GI; how it was run: as §1
Acetylcholinesterase = Acetylcholinesterase (Electrophorus electricus, UniProt O42275); test: Inhibition of electric eel acetylcholinesterase using acetylthiocholine iodide as substrate preincubated for 10 mins before substrate addition after 15 mins by Ellman's method
Leishmania major [13] = test: Antileishmanial activity against promastigote form of Leishmania major at 10 uM after 72 hrs by MTT assay; assay type: functional; how it was run: as §2

Sequence of Acetylcholinesterase (O42275 whole entry): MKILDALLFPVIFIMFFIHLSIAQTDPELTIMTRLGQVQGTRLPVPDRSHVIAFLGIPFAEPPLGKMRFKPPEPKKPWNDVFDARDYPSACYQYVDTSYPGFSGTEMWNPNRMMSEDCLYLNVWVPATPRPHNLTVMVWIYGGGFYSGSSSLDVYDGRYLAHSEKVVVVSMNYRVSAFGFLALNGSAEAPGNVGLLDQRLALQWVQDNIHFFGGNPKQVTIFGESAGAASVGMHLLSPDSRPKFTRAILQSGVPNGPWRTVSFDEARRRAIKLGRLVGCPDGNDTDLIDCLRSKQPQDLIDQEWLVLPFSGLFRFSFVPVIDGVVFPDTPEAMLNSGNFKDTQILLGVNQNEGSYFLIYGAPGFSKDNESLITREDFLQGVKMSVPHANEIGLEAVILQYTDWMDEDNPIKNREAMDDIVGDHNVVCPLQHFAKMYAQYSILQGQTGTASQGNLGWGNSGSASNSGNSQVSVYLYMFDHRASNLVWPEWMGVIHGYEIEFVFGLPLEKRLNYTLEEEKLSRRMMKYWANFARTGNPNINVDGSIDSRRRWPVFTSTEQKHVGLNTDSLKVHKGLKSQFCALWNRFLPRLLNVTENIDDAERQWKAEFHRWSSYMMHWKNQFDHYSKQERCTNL
Sequence of Intestinal-type alkaline phosphatase (P19111 whole entry): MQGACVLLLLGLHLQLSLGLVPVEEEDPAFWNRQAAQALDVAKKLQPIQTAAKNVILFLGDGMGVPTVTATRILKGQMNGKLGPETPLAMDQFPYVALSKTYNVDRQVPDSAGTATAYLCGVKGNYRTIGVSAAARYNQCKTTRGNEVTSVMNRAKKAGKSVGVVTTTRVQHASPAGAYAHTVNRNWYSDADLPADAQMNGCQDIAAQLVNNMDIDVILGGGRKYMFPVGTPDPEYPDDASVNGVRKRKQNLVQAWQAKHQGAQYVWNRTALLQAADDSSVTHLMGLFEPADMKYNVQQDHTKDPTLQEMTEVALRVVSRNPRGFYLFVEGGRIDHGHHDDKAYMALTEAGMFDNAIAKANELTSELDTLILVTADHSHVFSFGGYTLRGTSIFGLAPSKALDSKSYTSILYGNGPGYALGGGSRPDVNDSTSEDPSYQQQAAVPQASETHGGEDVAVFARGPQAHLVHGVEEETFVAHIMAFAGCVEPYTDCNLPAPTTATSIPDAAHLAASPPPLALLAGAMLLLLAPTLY
Sequence of Cholinesterase (P06276 whole entry): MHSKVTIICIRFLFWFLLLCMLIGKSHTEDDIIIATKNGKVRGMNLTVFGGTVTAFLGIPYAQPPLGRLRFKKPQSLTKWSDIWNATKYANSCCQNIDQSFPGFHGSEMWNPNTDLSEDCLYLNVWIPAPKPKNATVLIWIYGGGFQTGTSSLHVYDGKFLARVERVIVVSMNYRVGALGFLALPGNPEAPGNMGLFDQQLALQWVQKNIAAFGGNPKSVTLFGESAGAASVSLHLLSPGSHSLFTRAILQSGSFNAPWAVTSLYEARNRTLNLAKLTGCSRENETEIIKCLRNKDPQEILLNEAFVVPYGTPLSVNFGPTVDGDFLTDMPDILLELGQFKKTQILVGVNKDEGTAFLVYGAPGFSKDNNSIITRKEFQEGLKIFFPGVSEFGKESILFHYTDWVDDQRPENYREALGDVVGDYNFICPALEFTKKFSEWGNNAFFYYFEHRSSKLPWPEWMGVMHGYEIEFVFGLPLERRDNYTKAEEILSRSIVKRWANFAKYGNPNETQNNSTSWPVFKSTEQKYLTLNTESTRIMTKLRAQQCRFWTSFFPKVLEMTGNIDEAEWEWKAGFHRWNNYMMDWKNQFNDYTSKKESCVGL

| Structure (SMILES) | inhibition of growth at 0.1 µM [1] [%] | inhibition of growth at 10 µM (NCI-H157 [2]) [%] | IC50 (Cholinesterase) [µM] | inhibition at 100 µM (Leishmania major [3]) [%] | inhibition of growth at 10 µM [4] [%] | inhibition of growth at 0.1 µM (NCI-H157 [5]) [%] | inhibition of growth at 100 µM (NCI-H157 [6]) [%] | inhibition at 0.1 µM (Leishmania major [7]) [%] | IC50 [8] [µM] | inhibition of growth at 1 µM [9] [%] | inhibition at 1 µM (Leishmania major [10]) [%] | inhibition of growth at 100 µM [11] [%] | inhibition of growth at 1 µM (NCI-H157 [12]) [%] | IC50 (Acetylcholinesterase) [µM] | inhibition at 10 µM (Leishmania major [13]) [%] | inhibition of growth at 100 µM (Leishmania major [3]; read-out: GI) [%] | inhibition (Cholinesterase) [%] |
| --- | --- | --- | --- | --- | --- | --- | --- | --- | --- | --- | --- | --- | --- | --- | --- | --- | --- |
| c1ccc2c(C3=Nn4c(nnc4-c4ccncc4)SC3)cccc2c1 | 53.3 | 63.7 | 52.8 | 55.6 | 64.7 | 55.2 | 68.2 | 47.3 | 4.45 | 60.7 | 49 | 69.2 | 59.9 | 13.7 | 52.9 | – | – |
| c1coc(-c2nn3c(-c4ccncc4)nnc3s2)c1 | 41 | 63.8 | 61.6 | 81.2 | 48.2 | 56 | 67.9 | 71.5 | 3.24 | 44.9 | 75.8 | 50.9 | 60.9 | 12.4 | 77.2 | – | – |
| Cc1ccccc1OCc1nn2c(-c3ccncc3)nnc2s1 | 51.2 | 56.8 | 51.3 | 71.4 | 56.5 | 50.5 | 59.2 | 62.1 | 3.08 | 54.9 | 65.5 | 62.1 | 53.2 | 41.5 | 68.9 | – | – |
| C[C@@H]1[C@H](O)[C@@H](C)/C=C/C=C/C=C/C=C/C=C/C=C/C=C/[C@H](O[C@@H]2O[C@H](C)[C@@H](O)[C@H](N)[C@@H]2O)C[C@@H]2O[C@](O)(C[C@@H](O)C[C@@H](O)[C@H](O)CC[C@@H](O)C[C@@H](O)CC(=O)O[C@H]1C)C[C@H](O)[C@H]2C(=O)O [AMPHOTERICIN B] | – | – | – | 79.8 | – | – | – | 69.9 | – | – | 74.8 | – | – | – | 76.3 | – | – |
| Oc1ccc(OCc2nn3c(-c4ccncc4)nnc3s2)cc1 | 51.6 | 60.9 | 39.1 | 48 | 56.2 | 52.6 | 63.7 | 37.2 | 5.61 | 53.7 | 41.9 | 60.5 | 56.3 | 15.6 | 45.3 | – | – |
| CN(C)C(=O)Oc1cccc([N+](C)(C)C)c1 [NEOSTIGMINE] | – | – | 26.1 | – | – | – | – | – | – | – | – | – | – | 14.2 | – | – | – |
| CC[C@]1(O)C[C@H]2CN(CCc3c([nH]c4ccccc34)[C@@](C(=O)OC)(c3cc4c(cc3OC)N(C=O)[C@H]3[C@@](O)(C(=O)OC)[C@H](OC(C)=O)[C@]5(CC)C=CCN6CC[C@]43[C@@H]65)C2)C1 [VINCRISTINE] | 69.8 | 72.6 | – | – | 72.6 | 69.8 | 74.5 | – | – | 70.9 | – | 74.5 | 70.9 | – | – | – | – |
| Nn1c(S)nnc1-c1ccncc1 | 39.6 | 47.4 | 49.6 | – | 45.1 | 40.4 | 51.5 | 30.9 | 4.43 | 42.1 | 33.6 | 48.3 | 43.4 | 13.5 | 36.7 | 39.5 | – |
| Fc1ccc(-c2nn3c(-c4ccncc4)nnc3s2)cc1Cl | 40.9 | 50.9 | – | 56.7 | 46.3 | 43.6 | 53.7 | 47.7 | 2.01 | 43.6 | 51.6 | 51.4 | 46.6 | 30.2 | 54.3 | – | 14.4 |
| CCOc1ccc(Cc2nn3c(-c4ccncc4)nnc3s2)cc1 | 38.2 | 67.4 | 32.1 | 66.8 | 45.4 | 60.2 | 70.5 | 56.4 | 6.17 | 40.9 | 60.8 | 48.6 | 63.8 | 3.48 | 63 | – | – |
| O=[N+]([O-])c1cccc(C2=Nn3c(nnc3-c3ccncc3)SC2)c1 | 48.2 | 65.5 | 16.6 | 63.1 | 62.5 | 57.9 | 69.4 | 54.6 | 3.59 | 55.1 | 57.5 | 67.1 | 62.1 | 28 | 59.6 | – | – |
| Fc1cccc(C2=Nn3c(nnc3-c3ccncc3)SC2)c1 | 54.6 | 75.6 | – | 52.3 | 61.2 | 69.6 | 78.6 | 44.9 | 9.83 | 56.9 | 46.1 | 64.3 | 72.3 | 18.6 | 49.6 | – | 38.7 |
| Fc1ccc(OCc2nn3c(-c4ccncc4)nnc3s2)cc1 | 43.8 | 28.5 | 54.1 | 53.8 | 48.3 | 21.3 | 32 | 46.7 | 2.59 | 45.4 | 49.1 | 52.7 | 25.6 | 36.8 | 51.4 | – | – |
| c1ccc(-c2ccc(C3=Nn4c(nnc4-c4ccncc4)SC3)cc2)cc1 | 32.7 | 62.3 | 42.6 | 61.2 | 41.8 | 44.5 | 56.9 | 52.3 | 3.84 | 37.5 | 55.9 | 45.8 | 47.8 | 16.1 | 58.9 | – | – |
| Fc1cc(Cl)ccc1-c1nn2c(-c3ccncc3)nnc2s1 | 44.4 | 80.9 | 9.57 | 52.5 | 51.6 | 73.7 | 85.5 | 42.5 | 0.92 | 47.2 | 46.2 | 55.6 | 77.8 | 21.3 | 49.5 | – | – |
| COc1ccc(OCc2nn3c(-c4ccncc4)nnc3s2)cc1 | 63.3 | 65.6 | 37.9 | 60.5 | 71.9 | 57.2 | 68.9 | 49.6 | 3.72 | 68.8 | 52.2 | 74 | 61.7 | 0.77 | 57.2 | – | – |
